The subject of data set [1] is Trypanosoma cruzi. Briefly: Antitrypanosomal activity against Trypanosoma cruzi Queretaro epimastigotes assessed as reduction in parasite viability incubated for 24 hrs by Neubauer hematocytometery. The class given is functional. The procedure, abridged:
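T. cruzi Queretaro-strain epimastigotes were exposed to the compounds and parasite growth was measured. IC50 was taken as the concentration that inhibits parasite growth by 50%.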

Data set [2] is described as follows: Selectivity index, ratio of CC50 for cytotoxicity against mouse J774 cells to IC50 for antitrypanosomal activity against Trypanosoma cruzi Queretaro epimastigotes. The data set is classed as toxicity, cell-based. The note with it: read-out: Ratio CC50/IC50. A digest of the protocol:
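Selectivity index was calculated as CC50 in J774 mouse macrophages (resazurin reduction) divided by IC50 for growth inhibition of Queretaro-strain epimastigotes.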

A short description of data set [3]: Cytotoxicity against mouse J774 cells incubated for 24 hrs by resazurin dye based fluorescence assay. The data set is classed as cell-based. A digest of the protocol:
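J774 mouse macrophage cell line was exposed to the compounds, and cytotoxicity was read as resazurin reduction using a previously described method with modifications. The read-out gave CC50.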
Background: Alamar Blue is a resazurin reagent that responds to reducing activity.

Data set [4] deals with Trypanosoma cruzi. Briefly: Induction of changes in cellular redox balance in Trypanosoma cruzi Queretaro epimastigotes assessed as increase in cysteine level incubated for 24 hrs by HPLC and UV-Vis spectrophotometry. The class given is functional.
In data set [5] the test system is Trypanosoma cruzi. The data set can be described thus: Induction of changes in cellular redox balance in Trypanosoma cruzi Queretaro epimastigotes assessed as increase in GSH level incubated for 24 hrs by HPLC and UV-Vis spectrophotometry. The class given is functional.
The subject of data set [6] is Trypanosoma cruzi. The data set can be described thus: Induction of changes in cellular redox balance in Trypanosoma cruzi Queretaro epimastigotes assessed as increase in T(SH)2 level at 5 to 20 uM incubated for 24 hrs by HPLC and UV-Vis spectrophotometry. The data set is classed as functional.

Activity calls are given as the source filed them. The calls are words filed in the database; no cut-off is given here.

Here are results for 16 compounds from ChEMBL document CHEMBL4052705, “Synthesis and biological evaluation of 2-methyl-1H-benzimidazole-5-carbohydrazides derivatives as modifiers of redox homeostasis of Trypanosoma cruzi” (Bioorg Med Chem Lett, 2017).

On to `Cc1nc2cc(C(=O)N/N=C/c3cc(O)ccc3O)ccc2[nH]1`, for which, in the data set on Trypanosoma cruzi [1], the IC50 is over 500 µM. Regarding `COc1ccc(/C=N/NC(=O)c2ccc3[nH]c(C)nc3c2)cc1OC`, the IC50 with Trypanosoma cruzi [1] was over 500 µM. On to `Cc1nc2cc(C(=O)NN)ccc2[nH]1`, for which, in data set [2], the selectivity ratio was 0.6. Further, it took 233 µM to reach half-maximal cytotoxicity in data set [3] (CC50 at 24 h). Besides, the IC50 with Trypanosoma cruzi [1] stood at 393 µM. On to `COc1cc(/C=C/C=N/NC(=O)c2ccc3[nH]c(C)nc3c2)ccc1O`, for which the Activity entry in the data set on Trypanosoma cruzi [4] and in the data set on Trypanosoma cruzi [5] was “Dose-dependent effect” in each case. In addition, the outcome with Trypanosoma cruzi [6] was Active. In addition, the selectivity ratio in data set [2] was 20.1. In data set [3], the CC50 at 24 h was 161 µM. Besides, the concentration for half-maximal inhibition (IC50) in the data set with Trypanosoma cruzi [1] came to 8 µM. As for `Cc1nc2cc(C(=O)N/N=C/c3ccc4c(c3)OCCO4)ccc2[nH]1`, in the data set with Trypanosoma cruzi [1], the IC50 is over 500 µM.

Consider `COc1ccc(/C=N/NC(=O)c2ccc3[nH]c(C)nc3c2)c(OC)c1OC`, for which the concentration for half-maximal inhibition (IC50) with Trypanosoma cruzi [1] was over 500 µM. As for `Cc1nc2cc(C(=O)O)ccc2[nH]1`, in data set [2], the selectivity ratio is 1.2. Further, the 50% cytotoxic concentration (CC50) at 24 h in data set [3] was found to be 264 µM. Also, the concentration for half-maximal inhibition (IC50) in the data set with Trypanosoma cruzi [1] is 226 µM. On to `Cc1nc2cc(C(=O)N/N=C/c3ccc([N+](=O)[O-])o3)ccc2[nH]1`, for which the IC50 in the data set with Trypanosoma cruzi [1] was found to be 434 µM. For the compound `COc1cc(/C=N/NC(=O)c2ccc3[nH]c(C)nc3c2)cc(OC)c1OC`, the IC50 with Trypanosoma cruzi [1] was over 500 µM. In the case of `COc1ccc(/C=N/NC(=O)c2ccc3[nH]c(C)nc3c2)cc1`, in the data set with Trypanosoma cruzi [1], the IC50 stood at 320 µM. `Cc1nc2cc(C(=O)N/N=C/c3ccccc3)ccc2[nH]1`: the half-inhibitory concentration (IC50) in the data set on Trypanosoma cruzi [1] is 280 µM. As for `COc1cc(/C=N/NC(=O)c2ccc3[nH]c(C)nc3c2)ccc1O`, the Activity result in the data set on Trypanosoma cruzi [4] and with Trypanosoma cruzi [5] was “Dose-dependent effect” each time. Besides, the outcome with Trypanosoma cruzi [6] was inactive. Also, the selectivity ratio in data set [2] was found to be 53.5. This compound also displayed a 50% cytotoxic concentration (CC50) at 24 h in data set [3] of 161 µM. For the same compound, the IC50 in the data set on Trypanosoma cruzi [1] is 3 µM. With `O=C(Cn1ccnc1[N+](=O)[O-])NCc1ccccc1` [BENZNIDAZOLE], in the data set on Trypanosoma cruzi [1], the IC50 turned out to be 7.5 µM. Same read-out and setting: the value for `Cc1nc2cc(C(=O)N/N=C/c3ccc(O)c(O)c3)ccc2[nH]1` was 380 µM.

Consider `Cc1nc2cc(C(=O)N/N=C/c3ccc(O)cc3)ccc2[nH]1`, for which the IC50 with Trypanosoma cruzi [1] was over 500 µM. In the case of `CC1CS(=O)(=O)CCN1/N=C/c1ccc([N+](=O)[O-])o1` (stereo not given) [NIFURTIMOX], the selectivity ratio in data set [2] came to 36.5.

As a reminder, the IC50 is the midpoint of a concentration-inhibition curve. As a reminder, the CC50 is the concentration at which the toxic effect on the cells reaches its halfway point. A lower CC50 goes with greater toxicity to the cells.
